Data published in ChEMBL document CHEMBL1124690, “Synthesis and antitumor activity of fused tetracyclic quinoline derivatives. 1” (J Med Chem, 1989).
Converted amounts (≈) assume the structure as drawn. The source made the active and inactive calls. The rule behind the calls is not given here.

How the values were obtained:
[1] = Inhibition of KB cell growth in vitro; type: functional, cell-based; conditions: Homo sapiens
Procedure, shortened: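 KB clonal cells in Eagle's MEM with 10% calf serum, 37 °C, 5% CO2; seeded 2100 cells/cm², medium changed at 24 h, then graded drug 0.3–100 µg/mL for 48 h, duplicate dishes per concentration. Cells trypsinized and counted by Coulter counter; IC50 from log concentration vs growth rate (% of control).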

P388 [2] = experiment: Median survival time per control mice with leukemia P388 at 400 mg/kg dose injected a dose of 400 mg/kg; type: functional, organism-based; conditions: Mus musculus
Procedure, shortened: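 CD2F1 mice (six per group) given 10⁶ P388 cells ip; drug in 0.9% NaCl with a drop of Tween 80, ip on days 1 and 5. Activity as % T/C of median survival time, treated vs control.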

[3] = Percent fluorescence of the ethidium bromide-DNA complex
Procedure, shortened: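 Ethidium displacement: ethidium bromide 3 µM and calf thymus DNA 20 µM in Hepes 2 mM, EDTA 10 µM, NaCl 9.4 mM, pH 7.0; drug 10 µM. Excitation 564 nm filter, emission 595 nm. Fluorescence with drug as % of drug-free control; mean ± SE of three experiments.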

P388 [4] = experiment: Median survival time per control mice with leukemia P388 at 40 mg/kg dose injected intraperitoneally; type: functional, Mus musculus; conditions: route intraperitoneal
Procedure, shortened: (§1)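 CD2F1 mice (six per group) implanted ip with 10⁶ P388 leukemia cells. Drug dissolved in 0.9% NaCl with a drop of Tween 80, given ip once daily on days 1 and 5. % T/C = median survival time treated/control × 100.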

P388 [5] = experiment: Median survival time per control mice with leukemia P388 at 20 mg/kg dose injected intraperitoneally; type: functional, Mus musculus; conditions: route intraperitoneal; procedure, shortened: as §1
P388 [6] = experiment: Median survival time per control mice with leukemia P388 at 10 mg/kg dose injected intraperitoneally; type: functional, Mus musculus; conditions: route intraperitoneal; procedure, shortened: as §1
[7] = tested on: DNA topoisomerase II (Bos taurus); experiment: Activity of the topoisomerase II dependent DNA cleavage; Inactive
P388 [8] = experiment: Median survival time per control mice with leukemia P388 at 12.5 mg/kg dose injected intraperitoneally; type: functional, Mus musculus; conditions: route intraperitoneal; procedure, shortened: as §1
P388 [9] = experiment: Median survival time per control mice with leukemia P388 at 200 mg/kg dose injected intraperitoneally; type: functional, Mus musculus; conditions: route intraperitoneal; procedure, shortened: as §1
B16 [10] = experiment: Median survival time per control animal with B16 cells at 6.3 mg/kg dose injected intraperitoneally on day 1,5,8; type: functional, Mus musculus; conditions: route intraperitoneal
Procedure, shortened: (§2)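 Female-unspecified B6D2F1 mice inoculated ip with 0.5 mL of 10% homogenate (Hank's saline) of subcutaneous B16 melanoma. Drug given ip on days 1, 5 and 8. % T/C = median survival time of treated over control group.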

P388 [11] = experiment: Median survival time per control mice with leukemia P388 at 100 mg/kg dose injected intraperitoneally; type: functional, Mus musculus; conditions: route intraperitoneal; procedure, shortened: as §1
P388 [12] = experiment: Median survival time per control mice with leukemia P388 at 400 mg/kg dose injected intraperitoneally; type: functional, Mus musculus; conditions: route intraperitoneal; procedure, shortened: as §1
M5076 [13] = experiment: Median survival time per control animal with M5076 cells at 6.3 mg/kg dose injected intraperitoneally on day 1,5,9; type: functional, Mus musculus; conditions: route intraperitoneal
Procedure, shortened: (§3)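 B6D2F1 mice inoculated ip with 10⁶ M5076 fibrosarcoma cells; drug given ip on days 1, 5 and 9. Activity read as % T/C, ratio of median survival time of treated to control group.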

B16 [14] = experiment: Median survival time per control animal with B16 cells at 12.5 mg/kg dose injected intraperitoneally on day 1,5,8; type: functional, Mus musculus; conditions: route intraperitoneal; procedure, shortened: as §2
[15] = tested on: DNA topoisomerase II (Bos taurus); experiment: Activity of the topoisomerase II dependent DNA cleavage; Active
M5076 [16] = experiment: Median survival time per control animal with M5076 cells at 25 mg/kg dose injected intraperitoneally on day 1,5,9; type: functional, Mus musculus; conditions: route intraperitoneal; procedure, shortened: as §3
P388 [17] = experiment: Median survival time per control mice with leukemia P388 at 25 mg/kg dose injected intraperitoneally; type: functional, Mus musculus; conditions: route intraperitoneal; procedure, shortened: as §1
B16 [18] = experiment: Median survival time per control animal with B16 cells at 25 mg/kg dose injected intraperitoneally on day 1,5,8; type: functional, Mus musculus; conditions: route intraperitoneal; procedure, shortened: as §2
M5076 [19] = experiment: Median survival time per control animal with M5076 cells at 3.1 mg/kg dose injected intraperitoneally on day 1,5,9; type: functional, Mus musculus; conditions: route intraperitoneal; procedure, shortened: as §3
[20] = Median survival time per control animal with colon 38 carcinoma cells at 35 mg/kg dose injected intraperitoneally on day 1,8,15,22; type: functional, Mus musculus; conditions: route intraperitoneal
Procedure, shortened: (§4)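 Colon 38 inoculated sc as a 1 × 1 × 1 mm³ fragment into B6D2F1 mice; drug dosed ip on days 1, 8, 15 and 22. Result expressed as % T/C of median survival time, treated versus control.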

[21] = Median survival time per control animal with colon 38 carcinoma cells at 6.3 mg/kg dose injected intraperitoneally on day 1,8,15,22; type: functional, Mus musculus; conditions: route intraperitoneal; procedure, shortened: as §4
M5076 [22] = experiment: Median survival time per control animal with M5076 cells at 12.5 mg/kg dose injected intraperitoneally on day 1,5,9; type: functional, Mus musculus; conditions: route intraperitoneal; procedure, shortened: as §3
[23] = Median survival time per control animal with colon 38 carcinoma cells at 25 mg/kg dose injected intraperitoneally on day 1,8,15,22; type: functional, Mus musculus; conditions: route intraperitoneal; procedure, shortened: as §4
P388 [24] = experiment: Median survival time per control mice with leukemia P388 at 50 mg/kg dose injected intraperitoneally; type: functional, Mus musculus; conditions: route intraperitoneal; procedure, shortened: as §1
M5076 [25] = experiment: Median survival time per control animal with M5076 cells at 50 mg/kg dose injected intraperitoneally on day 1,5,9; type: functional, Mus musculus; conditions: route intraperitoneal; procedure, shortened: as §3
[26] = Median survival time per control animal with colon 38 carcinoma cells at 12.5 mg/kg dose injected intraperitoneally on day 1,8,15,22; type: functional, Mus musculus; conditions: route intraperitoneal; procedure, shortened: as §4
[27] = tested on: DNA topoisomerase II (Bos taurus); experiment: Activity of the topoisomerase II dependent DNA cleavage; (-) = Inactive
[28] = tested on: DNA topoisomerase 1 (Bos taurus); experiment: Unwinding of DNA observed in a reaction mixture containing PBR322 DNA dimer, calf thymus DNA topoisomerase I, and the drug; + = unwinding was observed at 100 ug/mL
[29] = tested on: DNA topoisomerase 1 (Bos taurus); experiment: Unwinding of DNA observed in a reaction mixture containing PBR322 DNA dimer, calf thymus DNA topoisomerase I, and the drug; ++ = unwinding was observed at 25 ug/mL

SMILES | IC50 [1] [µg/mL] | T/C (P388 [2]) | Fluoroscence [3] [%] | T/C (P388 [8]) [%] | T/C (P388 [17]) [%] | T/C (P388 [24]) [%] | also measured
CN(C)CCCNc1c2c(nc3ccccc13)CCN(C)C2 | 14 (≈ 46.9 µM) | inactive |  |  |  |  | 
COc1cc(NS(C)(=O)=O)ccc1Nc1c2c(nc3ccccc13)CCSC2 | 46 (≈ 111 µM) | inactive | 106 |  |  |  | 
COc1cc(NS(C)(=O)=O)ccc1Nc1c2ccccc2nc2ccccc12 [AMSACRINE] | < 0.3 |  | 63.7 |  |  |  | T/C (P388 [4]): 223%; T/C (P388 [5]): 198%; T/C (P388 [6]): 174%
COc1cc(NS(C)(=O)=O)ccc1Nc1c2c(nc3ccccc13)CCN(C)C2 | > 100 | inactive | 104 |  |  |  | 
COc1cc(NS(C)(=O)=O)ccc1Nc1c2c(nc3ccccc13)CCCC2 | 41 (≈ 103 µM) | inactive | 93.3 |  |  |  | Activity [7]: inactive
COc1cc(NS(C)(=O)=O)ccc1Nc1c2c(nc3ccccc13)-c1ccccc1C2 | < 0.3 |  | 67.6 | 166 | 217 | 240 | T/C (P388 [9]): 60%; T/C (B16 [10]): 184%; T/C (P388 [11]): 80%; T/C (P388 [12]): 0%; T/C (M5076 [13]): 158%; T/C (B16 [14]): 223%; Activity [15]: Active; T/C (M5076 [16]): 111%; T/C (B16 [18]): 211%; T/C (M5076 [19]): 193%; T/C [20]: 150%; T/C [21]: 111%; T/C (M5076 [22]): 184%; T/C [23]: 138%; T/C (M5076 [25]): 92%; T/C [26]: 133%
COc1cc(NS(C)(=O)=O)ccc1Nc1c2ccccc2nc2c3ccccc3n(C)c12 | 3.6 (≈ 8.06 µM) | inactive | 93.6 |  |  |  | 
CN(C)CCCNc1c2c(nc3ccccc13)CCCC2 | 1.3 (≈ 4.59 µM) | inactive | 82 |  |  |  | 
CN(C)CCCNc1c2c(nc3ccccc13)-c1ccccc1C2 | < 0.3 |  | 5.45 | 110 | 88 | 101 | Activity [27]: inactive
COc1cc(NS(C)(=O)=O)ccc1Nc1c2c(nc3ccccc13)-c1ccccc1C2C (centres undefined) | 15 (≈ 33.7 µM) | inactive | 95.3 |  |  |  | Activity [7]: inactive
COc1cc(NS(C)(=O)=O)ccc1Nc1c2ccccc2nc2c1oc1ccccc12 | < 0.3 |  | 81.4 | 117 | 125 | 159 | T/C (P388 [9]): 168%; T/C (P388 [11]): 138%; T/C (P388 [12]): 248%; Activity [15]: Active; Unwinding [28]: unwinding was observed at 100 ug/mL
COc1cc(NS(C)(=O)=O)ccc1Nc1c2ccccc2nc2c1sc1ccccc12 | < 0.3 |  | 79.3 | 138 | 170 | 170 | T/C (P388 [9]): 238%; T/C (P388 [11]): 166%; T/C (P388 [12]): 252%; Activity [15]: Active; Unwinding [29]: unwinding was observed at 25 ug/mL
